The source made the active and inactive calls. The rule behind the calls is not given here.
How the values were obtained:
Rattus norvegicus [1] = assay: Toxicity in rat spontaneous hypertensive model assessed as effect on heart rate at 15 mg/kg, po; format: organism-based; set-up: dose 15 mg/kg, route oral; conditions: in vivo
In short: (§1)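 Male spontaneously hypertensive rats, randomized into groups of ten. Compound suspended in 0.5% sodium carboxymethyl cellulose and given orally once at 15 or 30 mg/kg. Negative controls received the same volume of vehicle, and valsartan and irbesartan at equal doses served as positive controls. Blood pressure (SBP, DBP) and heart rate were monitored over 0–10 h after dosing with a biological signal analysis system.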

Rattus norvegicus [2] = assay: Antihypertensive activity in rat spontaneous hypertensive model assessed as reduction in diastolic blood pressure at 15 mg/kg, po up to 10 hrs; format: functional, organism-based; set-up: dose 15 mg/kg; conditions: Artery; in short: as §1
Rattus norvegicus [3] = assay: Antihypertensive activity in rat spontaneous hypertensive model assessed as reduction in systolic blood pressure at 15 mg/kg, po up to 10 hrs; format: functional, organism-based; set-up: dose 15 mg/kg; conditions: Artery; in short: as §1
Rattus norvegicus [4] = assay: Antihypertensive activity in rat spontaneous hypertensive model assessed as reduction in systolic blood pressure at 30 mg/kg, po up to 10 hrs; format: functional, organism-based; set-up: dose 30 mg/kg; conditions: Artery; in short: as §1
Rattus norvegicus [5] = species on record: Rattus norvegicus; assay: (§2) Displacement of [I125]angiotensin2 from AT1 receptor in Sprague-Dawley rat VSMC after 2.5 hrs by gamma spectrophotometry
In short: (§3)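 Smooth muscle cells from rat aorta were isolated by collagenase digestion (1 h, 37 °C) and grown in DMEM with 15% FBS. Quiescent, confluent monolayers were incubated in PBS with 0.1 nM 125I-Ang II and compound at final 1×10^-12 to 1×10^-6 M for 2.5 h at 4 °C. Nonspecific binding was defined with 1×10^-6 M competitor. Cells were washed three times, lysed in 0.1 M NaOH, and bound radioactivity was gamma counted.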

[6] = as §2; in short: as §3
Rattus norvegicus [7] = assay: Toxicity in rat spontaneous hypertensive model assessed as effect on heart rate at 30 mg/kg, po; format: organism-based; set-up: dose 30 mg/kg, route oral; conditions: in vivo; in short: as §1
Rattus norvegicus [8] = assay: Antihypertensive activity in rat spontaneous hypertensive model assessed as reduction in diastolic blood pressure at 30 mg/kg, po up to 10 hrs; format: functional, organism-based; set-up: dose 30 mg/kg; conditions: Artery; in short: as §1
[9] = Acute toxicity in intragastrically dosed ICR rat; format: organism-based; conditions: in vivo, po
In short: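 ICR rats (6–8 weeks, individually weighed) dosed intragastrically at 1000.0–5000.0 mg/kg (six dose levels); daily survival over 14 days. LD50 with 95% confidence limits obtained by logistic regression (GLM) curve fitting of 14-day mortality data.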

[10] = Acute toxicity in ICR rat assessed as mortality at 3823.6 mg/kg, administered intragastrically after 14 days relative to control; format: organism-based; set-up: dose 3823.6 mg/kg, route intragastric; conditions: in vivo, po, read-out: Activity
In short: (§4)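 Normal ICR rats, 6–8 weeks, weighed individually; single intragastric doses of 5000.0, 3823.6, 2924.0, 2236.1, 1710.0 or 1000.0 mg/kg. Survival checked daily for two weeks. Animals observed continuously for physical signs of toxicity (skin changes, mobility, aggressiveness, respiratory movements). Survivors dissected at the end and organs examined for pathological changes.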

Rattus norvegicus [11] = assay: Acute toxicity in ICR rat assessed as weight loss at 1000 mg/kg, administered intragastrically after 2 weeks; format: organism-based; set-up: dose 1000 mg/kg, route intragastric; conditions: in vivo, po, 336 h; in short: as §4
Rattus norvegicus [12] = assay: Acute toxicity in ICR rat assessed as weight loss at 5000 mg/kg, administered intragastrically after 2 weeks; format: organism-based; set-up: dose 5000 mg/kg, route intragastric; conditions: in vivo, po, 336 h; in short: as §4
Rattus norvegicus [13] = assay: Acute toxicity in ICR rat assessed as weight loss at 3823.6 mg/kg, administered intragastrically after 2 weeks; format: organism-based; set-up: dose 3823.6 mg/kg, route intragastric; conditions: in vivo, po, 336 h; in short: as §4
[14] = Acute toxicity in ICR rat assessed as mortality at 1000 mg/kg, administered intragastrically after 14 days relative to control; format: organism-based; set-up: dose 1000 mg/kg, route intragastric; conditions: in vivo, po, read-out: Activity; in short: as §4
[15] = Acute toxicity in ICR rat assessed as mortality at 1710 mg/kg, administered intragastrically after 14 days relative to control; format: organism-based; set-up: dose 1710 mg/kg, route intragastric; conditions: in vivo, po, read-out: Activity; in short: as §4
Rattus norvegicus [16] = assay: Acute toxicity in ICR rat assessed as hypokinetic beginning at 5000 mg/kg, administered intragastrically after 5 hrs; format: organism-based; set-up: dose 5000 mg/kg, route intragastric; conditions: in vivo, po; in short: as §4
Rattus norvegicus [17] = assay: Acute toxicity in ICR rat assessed as weight loss at 1710 mg/kg, administered intragastrically after 2 weeks; format: organism-based; set-up: dose 1710 mg/kg, route intragastric; conditions: in vivo, po, 336 h; in short: as §4
Rattus norvegicus [18] = assay: Acute toxicity in ICR rat assessed as hypokinetic beginning at 1710 mg/kg, administered intragastrically after 5 hrs; format: organism-based; set-up: dose 1710 mg/kg, route intragastric; conditions: in vivo, po; in short: as §4
Rattus norvegicus [19] = assay: Acute toxicity in ICR rat assessed as weight loss at 2236.1 mg/kg, administered intragastrically after 2 weeks; format: organism-based; set-up: dose 2236.1 mg/kg, route intragastric; conditions: in vivo, po, 336 h; in short: as §4
[20] = Acute toxicity in ICR rat assessed as mortality at 2236.1 mg/kg, administered intragastrically after 14 days relative to control; format: organism-based; set-up: dose 2236.1 mg/kg, route intragastric; conditions: in vivo, po, read-out: Activity; in short: as §4
Rattus norvegicus [21] = assay: Acute toxicity in ICR rat assessed as hypokinetic beginning at 3823.6 mg/kg, administered intragastrically after 5 hrs; format: organism-based; set-up: dose 3823.6 mg/kg, route intragastric; conditions: in vivo, po; in short: as §4
Rattus norvegicus [22] = assay: Acute toxicity in ICR rat assessed as hypokinetic beginning at 2236.1 mg/kg, administered intragastrically after 5 hrs; format: organism-based; set-up: dose 2236.1 mg/kg, route intragastric; conditions: in vivo, po; in short: as §4
Rattus norvegicus [23] = assay: Antihypertensive activity in rat spontaneous hypertensive model assessed as time of maximum effect on systolic blood pressure at 30 mg/kg, po; format: functional, Artery; in short: as §1
Rattus norvegicus [24] = assay: Acute toxicity in ICR rat assessed as hypokinetic beginning at 2924 mg/kg, administered intragastrically after 5 hrs; format: organism-based; set-up: dose 2924 mg/kg, route intragastric; conditions: in vivo, po; in short: as §4
Rattus norvegicus [25] = assay: Acute toxicity in ICR rat assessed as hypokinetic beginning at 1000 mg/kg, administered intragastrically after 5 hrs; format: organism-based; set-up: dose 1000 mg/kg, route intragastric; conditions: in vivo, po; in short: as §4
[26] = Acute toxicity in ICR rat assessed as mortality at 5000 mg/kg, administered intragastrically after 14 days relative to control; format: organism-based; set-up: dose 5000 mg/kg, route intragastric; conditions: in vivo, po, read-out: Activity; in short: as §4
Rattus norvegicus [27] = assay: Antihypertensive activity in rat spontaneous hypertensive model assessed as time of maximum effect on diastolic blood pressure at 30 mg/kg, po; format: functional, Artery; in short: as §1
Rattus norvegicus [28] = assay: Acute toxicity in ICR rat assessed as weight loss at 2924 mg/kg, administered intragastrically after 2 weeks; format: organism-based; set-up: dose 2924 mg/kg, route intragastric; conditions: in vivo, po, 336 h; in short: as §4
[29] = Acute toxicity in ICR rat assessed as mortality at 2924 mg/kg, administered intragastrically after 14 days relative to control; format: organism-based; set-up: dose 2924 mg/kg, route intragastric; conditions: in vivo, po, read-out: Activity; in short: as §4

SMILES | Activity (Rattus norvegicus [1]) | Activity (Rattus norvegicus [2]) | Activity (Rattus norvegicus [3]) | Activity (Rattus norvegicus [4]) | inhibition (Rattus norvegicus [5]) | IC50 [6] [nM] | Ki [6] [nM] | Activity (Rattus norvegicus [7]) | Activity (Rattus norvegicus [8]) | Time (Rattus norvegicus [23]) [h] | Time (Rattus norvegicus [27]) [h] | further results
CCCCC(=O)N(Cc1ccc(-c2ccccc2-c2nc(=O)o[nH]2)cc1)[C@@H](CC(C)C)C(=O)O | Non-toxic | inactive | inactive | inactive | Dose-dependent effect | 10.2 | 6.88 | Non-toxic | inactive | – | – | –
CCCCc1nc(Cl)c(CO)n1Cc1ccc(-c2ccccc2-c2nn[nH]n2)cc1 [LOSARTAN] | – | – | – | – | – | – | – | – | – | – | – | LD50 [9]: 2250 mg/kg
CCCCC(=O)N(Cc1ccc(-c2ccccc2-c2nnn[nH]2)cc1)[C@H](C(=O)O)C(C)C [VALSARTAN] | Non-toxic | Active | Active | – | Dose-dependent effect | 2.64 | 2.22 | Non-toxic | – | – | – | LD50 [9]: 308 mg/kg
CCCC(=O)N(Cc1ccc(-c2ccccc2-c2nc(=O)o[nH]2)cc1)[C@H](C(=O)O)C(C)C | Non-toxic | Active | Active | Active | Dose-dependent effect | 0.49 | 0.33 | Non-toxic | Active | 3 | 3 | LD50 [9]: 2320 mg/kg; mortality at 336 h [10]: 80%; Activity (Rattus norvegicus [11]): Non-toxic; Activity (Rattus norvegicus [12]): Non-toxic; Activity (Rattus norvegicus [13]): Non-toxic; mortality at 336 h [14]: 0%; mortality at 336 h [15]: 30%; Activity (Rattus norvegicus [16]): Toxic; Activity (Rattus norvegicus [17]): Non-toxic; Activity (Rattus norvegicus [18]): Toxic; Activity (Rattus norvegicus [19]): Non-toxic; mortality at 336 h [20]: 50%; Activity (Rattus norvegicus [21]): Toxic; Activity (Rattus norvegicus [22]): Toxic; Activity (Rattus norvegicus [24]): Toxic; Activity (Rattus norvegicus [25]): Non-toxic; mortality at 336 h [26]: 100%; Activity (Rattus norvegicus [28]): Non-toxic; mortality at 336 h [29]: 60%
CCCCC(=O)N(Cc1ccc(-c2ccccc2-c2nc(=O)o[nH]2)cc1)[C@@H](Cc1ccccc1)C(=O)O | Non-toxic | inactive | inactive | inactive | Dose-dependent effect | 18 | 12.2 | Non-toxic | inactive | – | – | –
CCCC(=O)N(Cc1ccc(-c2ccccc2-c2nc(=O)o[nH]2)cc1)[C@@H](CC(C)C)C(=O)O | Non-toxic | Active | Active | Active | Dose-dependent effect | 36 | 24.3 | Non-toxic | Active | 3 | 3 | –
CCC(=O)N(Cc1ccc(-c2ccccc2-c2nc(=O)o[nH]2)cc1)[C@H](C(=O)O)C(C)C | Non-toxic | Active | Active | Active | Dose-dependent effect | 1.6 | 1.03 | Non-toxic | Active | 3 | 3 | –
CCCC(=O)N(Cc1ccc(-c2ccccc2-c2nc(=O)o[nH]2)cc1)[C@@H](Cc1ccccc1)C(=O)O | Non-toxic | inactive | inactive | inactive | Dose-dependent effect | 26.5 | 17.9 | Non-toxic | inactive | – | – | –
CCCCC(=O)N(Cc1ccc(-c2ccccc2-c2nc(=O)o[nH]2)cc1)[C@H](C(=O)O)C(C)C | Non-toxic | Active | Active | Active | Dose-dependent effect | 9.82 | 6.65 | Non-toxic | Active | 3 | 3 | –
CCCCC1=NC2(CCCC2)C(=O)N1Cc1ccc(-c2ccccc2-c2nnn[nH]2)cc1 [IRBESARTAN] | Non-toxic | Active | Active | Active | Dose-dependent effect | 0.58 | 0.41 | Non-toxic | Active | 3 | 3 | –
CCCC(=O)N(Cc1ccc(-c2cc(F)ccc2-c2noc(=O)[nH]2)cc1)[C@H](C(=O)O)C(C)C | Non-toxic | – | – | Active | Dose-dependent effect | 20.8 | 14.1 | Non-toxic | Active | 3 | 3 | –
